Measurements of several laboratories.
Protocols differ between the studies behind these lines.
Target: Protein kinase C delta type (PRKCD, Homo sapiens, UniProt Q05655)

Compound	observed	method	tested at	remaining binding [%]
O=C(NCCCN1CCOCC1)c1ccc(Nc2ncc(Cl)c(-c3ccc(Cl)s3)n2)cc1	binding	competition with immobilised ligand	1 µM	81
O=C1NC(c2ccccn2)Sc2ccccc21 (stereo not drawn)	cell-free assay	competition with immobilised ligand	1 µM	71
O=C(Nc1c[nH]nc1C(=O)NC1CCNCC1)c1cc(F)cc(F)c1	binding	competition with immobilised ligand	1 µM	100
c1cncc(-c2cccc(Nc3nccc(NC4CCCCC4)n3)c2)c1	binding	competition with immobilised ligand	10 µM	45
CC1CCCN1c1nccc(-c2cnn3ncccc23)n1 (stereo not drawn)	binding	–	1 µM	100
Cc1cnc(Nc2ccc(C(=O)N3CCC(N4CCCC4)CC3)cc2)nc1-c1cc2ccccc2s1	binding	competition with immobilised ligand	1 µM	23
CN(C)c1ncc(F)c(-c2cnn3ncccc23)n1	binding	–	1 µM	100
Nc1ncc2c(n1)-c1c([nH]c3ccc(C#CC4CC4)cc13)CCCC2	binding	competition with immobilised ligand	1 µM	97
O=C(N[C@H]1CCCCC/C=C\C2C[C@@]2(C(=O)O)NC(=O)[C@@H]2C[C@@H](Oc3ccncc3)CN2C1=O)OC1CCCC1 (stereo partly drawn)	cell-free assay	competition with immobilised ligand	1 µM	100
FC(F)(F)Oc1cccc(-c2cnc3ccc(-c4ccncc4)nn23)c1	cell-free assay	competition with immobilised ligand	5 µM	71
CN(CCCC(F)(F)F)c1nccc(-c2cnn3ncccc23)n1	binding	–	1 µM	90
COc1cnc(Nc2cccc(S(N)(=O)=O)c2)nc1N1CCN(c2ccccc2)CC1	binding	competition with immobilised ligand	1 µM	100
O=C(c1ccc(Nc2ncc(Cl)c(-c3ccc(Cl)s3)n2)cc1)N1CCC(N2CCCC2)CC1	binding	competition with immobilised ligand	1 µM	48
CN1CCN(c2cnc3c(C4CCN(C(=O)c5ccc(OC(F)(F)F)cc5N)CC4)ncnc3c2)CC1	cell-free assay	competition with immobilised ligand	1 µM	100
CN(c1nccc(-c2cnn3ncccc23)n1)C1CC1	binding	–	1 µM	85
CCCOc1ccc([C@@H]2[C@@H](C(=O)O)[C@H](c3ccc4c(c3)OCO4)CN2CC(=O)Nc2c(CC)cccc2CC)cc1	cell-free assay	competition with immobilised ligand	1 µM	100
N[C@H]1CCN(c2nccc(-c3cnn4ncccc34)n2)C1	binding	–	1 µM	100
Cc1nc(N2CC[C@@H](O)C2)ncc1-c1cc(C(F)(F)F)cc2[nH]ncc12	cell-free assay	competition with immobilised ligand	1 µM	94
C[C@@H](c1ccc(-n2cnc3c(N)ncnc32)cc1)N1CCc2nn(C)c(Cc3ccccc3)c2C1=O	binding	competition with immobilised ligand	0.1 µM	100
Cc1cc(NC(=O)c2cccc(S(F)(F)(F)(F)F)c2)cc(-n2ccn3nc(-c4cccnc4)cc23)c1	cell-free assay	competition with immobilised ligand	1 µM	95.8
C[C@@H]1CCN(c2nccc(-c3cnn4ncccc34)n2)C1	binding	–	1 µM	100
